Test results: ChEMBL document CHEMBL1132586, “New water-soluble duocarmycin derivatives: synthesis and antitumor activity of A-ring pyrrole compounds bearing beta-heteroarylacryloyl groups” (J Med Chem, 1999)

How the values were obtained:
Mus musculus [1] = species: Mus musculus; assay: Compound was tested for hematotoxicity and the number of peripheral platelets of normal mice on day 7 (percent of control) was determined, expressed as percent of control; format: functional
Summary of the method: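 Normal male ddY mice (mean weight 20 ± 1 g) given a single iv tail-vein injection of drug dissolved in saline; 7 days later orbital-vein blood drawn and platelets counted on a microcell counter; value is treated count as percent of control.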

Mus musculus [2] = species: Mus musculus; assay: Compound was tested for hematotoxicity and the number of white blood cells of tumor bearing mice on day 4(percent of control) was determined, expressed as percent of control; format: functional
Summary of the method: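 Sarcoma 180-bearing mice dosed iv starting 1 day after sc tumour inoculation; 4 days later orbital-vein blood drawn and white blood cells counted on a microcell counter; value is treated count as percent of control.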

CCRF S-180 [3] = assay: Compound was tested in vivo for antitumor activity against murine sarcoma 180 in mice at 0.25 mg/kg dosage and efficacy is expressed as T/C (mice were implanted subcutaneously with tumor cells and the drug was dosed intravenously); format: functional, Mus musculus; details: route intravenous
Summary of the method: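 Sarcoma 180 cells passaged in adult male ddY mice and inoculated sc at the axillary region, 5 mice/group; iv dosing began 1 day after inoculation. Tumour volume = length × width²/2. T/C is treated over control mean tumour volume; effective at ≤42%, Mann–Whitney U test (p < 0.05).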

HeLa [4] = assay: Compound was tested in vitro for anticellular activity against HeLa S3 cell growth at 1-hour exposure.; format: functional, cell-based; details: Homo sapiens
HeLa [5] = assay: Compound was tested in vitro for anticellular activity against HeLa S3 cell growth at 72-hour exposure.; format: functional, cell-based; details: Homo sapiens
CCRF S-180 [6] = assay: Compound was tested in vivo for antitumor activity against murine sarcoma 180 in mice at 4 mg/kg dosage and efficacy is expressed as T/C (mice were implanted subcutaneously with tumor cells and the drug was dosed intravenously); details: route intravenous
[7] = Aqueous solubility of the compound; format: physicochemical; details: water; read-out: S

SMILES	Hematotoxicity (Mus musculus [1]) [%]	Hematotoxicity (Mus musculus [2]) [%]	T/C (CCRF S-180 [3])	IC50 (HeLa [4]) [nM]	IC50 (HeLa [5]) [nM]	T/C (CCRF S-180 [6])	solubility [7] [mg/mL]
COC(=O)c1c(C)[nH]c2c1[C@@]13C[C@@H]1CN(C(=O)/C=C/c1ccc(OC)cc1)C3=CC2=O	50	63	0.34				
COC(=O)c1c(C)[nH]c2c1[C@@]13C[C@@H]1CN(C(=O)/C=C/c1ccc(OC)nc1)C3=CC2=O	50	84		3.3	0.42	0.6	
COC(=O)c1c(C)[nH]c2c1[C@@]13C[C@@H]1CN(C(=O)/C=C/c1cnc(OC)nc1)C3=CC2=O	28	86	0.45	2.5	0.9		
COC(=O)c1c(C)[nH]c2c1[C@@]13C[C@@H]1CN(C(=O)/C=C/c1ccc(OC)cn1)C3=CC2=O				9.7	2.9		
COC(=O)c1c(C)[nH]c2c1[C@@]13C[C@@H]1CN(C(=O)/C=C/c1ccc(OC)nn1)C3=CC2=O				0.5	0.28		
COC(=O)c1c(C)[nH]c2c(OC(=O)N3CCN(C)CC3)cc3c(c12)[C@H](CBr)CN3C(=O)/C=C/c1ccc(OC)cn1.Cl	38	105	0.5	1300	150		> 20
COC(=O)c1c(C)[nH]c2c(OC(=O)N3CCN(C)CC3)cc3c(c12)[C@H](CBr)CN3C(=O)/C=C/c1cnc(OC)nc1.Cl	26	69	0.26	1300	170		> 20
COC(=O)c1c(C)[nH]c2c(OC(=O)N3CCN(C)CC3)cc3c(c12)[C@H](CBr)CN3C(=O)/C=C/c1ccc(OC)nn1.Cl	51	115	0.31	1100	90		> 20
COC(=O)c1c(C)[nH]c2c(OC(=O)N3CCN(C)CC3)cc3c(c12)[C@H](CBr)CN3C(=O)/C=C/c1ccc(OC)nc1.Cl	38	92	0.36	900	110		> 20
